The record followed here is ChEMBL document CHEMBL4138085, “Design, synthesis and antimicrobial evaluation of novel benzimidazole-incorporated sulfonamide analogues” (Eur J Med Chem, 2017).

The subject of experiment [1] is Bacillus subtilis. In words: Antibacterial activity against Bacillus subtilis ATCC 21216 after 24 hrs by NCCLS two fold broth microdilution method. It counts as functional. To be noted: ATCC 21216, 24 h. The gist of the method: (§1)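 Two-fold serial broth microdilution in 96-well plates following NCCLS. Compounds were dissolved in DMSO as stocks, then diluted in Mueller–Hinton broth to final concentrations of 0.5–512 µg/mL. Plates were inoculated and incubated at 37 °C for 24 h, with growth read visually and spectrophotometrically. MIC was taken as the lowest concentration giving complete growth inhibition. Run in triplicate, with a DMSO-plus-inoculum solvent control.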

The subject of experiment [2] is Micrococcus luteus. Put plainly: Antibacterial activity against Micrococcus luteus ATCC 4698 after 24 hrs by NCCLS two fold broth microdilution method. In kind it is functional. Conditions: NCTC 2665, 24 h. The gist of the method:
as §1

For experiment [3], the system named is Pseudomonas aeruginosa. Put plainly: Antibacterial activity against Pseudomonas aeruginosa ATCC 27853 after 24 hrs by NCCLS two fold broth microdilution method. It counts as functional. Conditions: ATCC 27853, 24 h. The gist of the method:
(§2)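 Two-fold serial broth microdilution in 96-well plates following NCCLS. Plates were inoculated and incubated at 37 °C for 24 h, with growth read visually and spectrophotometrically. MIC was taken as the lowest concentration giving complete growth inhibition. Run in triplicate, with a DMSO-plus-inoculum solvent control.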

Experiment [4] deals with Escherichia coli. In words: Antibacterial activity against Escherichia coli ATCC 8099 after 24 hrs by NCCLS two fold broth microdilution method. It counts as functional. Conditions: ATCC 8099, 24 h. The gist of the method:
as §2

The test system of experiment [5] is Staphylococcus aureus. In words: Antibacterial activity against Staphylococcus aureus ATCC 25923 after 24 hrs by NCCLS two fold broth microdilution method. In kind it is functional. To be noted: ATCC 25923, 24 h. The gist of the method: as §1
For experiment [6], the system named is Salmonella typhi. In words: Antibacterial activity against Bacillus typhi after 24 hrs by NCCLS two fold broth microdilution method. In kind it is functional, Salmonella enterica subsp. enterica serovar Typhi. To be noted: Salmonella enterica. The gist of the method: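 Two-fold serial broth microdilution per NCCLS. DMSO stocks diluted in Mueller–Hinton broth to 512, 256, 128, 64, 32, 16, 8, 4, 2, 1, 0.5 µg/mL. Chloromycin and norfloxacin as reference drugs; DMSO with inoculum, no drug, as solvent control. Incubation 37 °C for 24 h. Growth read visually and spectrophotometrically. MIC is the lowest concentration completely inhibiting growth; triplicate.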

Experiment [7] has as its system Aspergillus flavus. Put plainly: Antifungal activity against Aspergillus flavus after 24 hrs by NCCLS two fold broth microdilution method. In kind it is functional. The method in brief: (§3)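 Two-fold serial microdilution following NCCLS. A spore suspension in sterile distilled water was prepared from one-day-old cultures grown on Sabouraud agar and adjusted to a final 1–5 × 10^3 spores/mL. DMSO stocks were diluted in RPMI 1640 to eleven concentrations (0.5–512 µg/mL), inoculated and held at 35 °C for 24 h. Growth was read visually and spectrophotometrically, MIC was the lowest concentration with complete inhibition, and runs were in triplicate.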

The test system of experiment [8] is Staphylococcus aureus. In words: Antibacterial activity against methicillin-resistant Staphylococcus aureus N315 after 24 hrs by NCCLS two fold broth microdilution method. In kind it is functional. Conditions: N315, 24 h. The gist of the method: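 Two-fold serial broth microdilution per NCCLS. Chloromycin and norfloxacin as reference drugs; DMSO with inoculum, no drug, as solvent control. Incubation 37 °C for 24 h. Growth read visually and spectrophotometrically. MIC is the lowest concentration completely inhibiting growth; triplicate.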

Experiment [9] concerns Candida albicans. In words: Antifungal activity against Candida albicans ATCC 76615 after 24 hrs by NCCLS two fold broth microdilution method. Conditions: ATCC 76615, 24 h. In kind it is functional. The method in brief:
as §3

Experiment [10] relates to Pichia norvegensis. In words: Antifungal activity against Candida mycoderma after 24 hrs by NCCLS two fold broth microdilution method. It counts as functional.
Experiment [11] has as its system Bacillus. Put plainly: Antibacterial activity against Bacillus proteus ATCC 13315 after 24 hrs by NCCLS two fold broth microdilution method. Conditions: ATCC 13315, 24 h. In kind it is functional. The gist of the method: as §1
Experiment [12] deals with Saccharomyces cerevisiae. Put plainly: Antifungal activity against Saccharomyces cerevisiae after 24 hrs by NCCLS two fold broth microdilution method. In kind it is functional. The method in brief: as §3
Experiment [13] has as its system Cyberlindnera jadinii. Put plainly: Antifungal activity against Candida utilis after 24 hrs by NCCLS two fold broth microdilution method. In kind it is functional. To be noted: Williopsis jadinii. The method in brief: as §3
Experiment [14] deals with Aspergillus flavus. Put plainly: Potency index, ratio of Fluconazole MIC to compound MIC for Aspergillus flavus. It counts as functional.

Converted amounts (≈) assume the structure as drawn.

For the compound `Nc1ccc(S(=O)(=O)Cc2nc3ccccc3n2Cc2ccccc2F)cc1`, the MIC amounted to 16 µg/mL (≈ 40.5 µM) in experiment [1]; 32 µg/mL (≈ 80.9 µM) in experiment [2]; 512 µg/mL (≈ 1290 µM) in experiment [3]; 4 µg/mL (≈ 10.1 µM) in [4]; 64 µg/mL (≈ 162 µM) in experiment [5]; 16 µg/mL (≈ 40.5 µM) in experiment [6]. The MIC in experiment [7] stood at 32 µg/mL (≈ 80.9 µM); in experiment [8], 64 µg/mL (≈ 162 µM); in experiment [9], 128 µg/mL (≈ 324 µM); in experiment [10], 8 µg/mL (≈ 20.2 µM); in [11], 256 µg/mL (≈ 647 µM); in experiment [12], 8 µg/mL (≈ 20.2 µM). The compound also came in with an MIC in experiment [13] of 4 µg/mL (≈ 10.1 µM). Besides, the Ratio in experiment [14] is reported as 8.
Consider `CCCn1c(CS(=O)(=O)c2ccc(N)cc2)nc2ccccc21`, for which the MIC is 32 µg/mL (≈ 97.1 µM) in experiment [1]; 256 µg/mL (≈ 777 µM) in experiment [2]; 256 µg/mL (≈ 777 µM) in [3]; 64 µg/mL (≈ 194 µM) in experiment [4]; 256 µg/mL (≈ 777 µM) in experiment [5]; 32 µg/mL (≈ 97.1 µM) in [6]. The MIC in experiment [7] came to 8 µg/mL (≈ 24.3 µM); in experiment [8], 128 µg/mL (≈ 389 µM); in experiment [9] it was 64 µg/mL (≈ 194 µM); in [10], 4 µg/mL (≈ 12.1 µM); in experiment [11], 256 µg/mL (≈ 777 µM); in experiment [12] it was 32 µg/mL (≈ 97.1 µM). Moreover, in experiment [13], 64 µg/mL (≈ 194 µM) was the least that counted as inhibitory (MIC).
For `CCCCCn1c(CS(=O)(=O)c2ccc(N)cc2)nc2ccccc21`, the MIC stood at 512 µg/mL (≈ 1430 µM) in experiment [1]; 256 µg/mL (≈ 716 µM) in [2]; 512 µg/mL (≈ 1430 µM) in experiment [3]; 512 µg/mL (≈ 1430 µM) in experiment [4]; 512 µg/mL (≈ 1430 µM) in experiment [5]; 512 µg/mL (≈ 1430 µM) in [6]. For the same compound, the MIC in experiment [7] turned out to be 256 µg/mL (≈ 716 µM); in [8], 512 µg/mL (≈ 1430 µM); in [9], 512 µg/mL (≈ 1430 µM); in [10], 512 µg/mL (≈ 1430 µM); in experiment [11], 512 µg/mL (≈ 1430 µM); in experiment [12], 128 µg/mL (≈ 358 µM). This compound had an MIC in experiment [13] of 512 µg/mL (≈ 1430 µM).
For the compound `CCCCCCCCn1c(CS(=O)(=O)c2ccc(NC(C)=O)cc2)nc2ccccc21`, the MIC was 128 µg/mL (≈ 290 µM) in experiment [1]; 256 µg/mL (≈ 580 µM) in [2]; 256 µg/mL (≈ 580 µM) in [3]; 512 µg/mL (≈ 1160 µM) in experiment [4]; 64 µg/mL (≈ 145 µM) in [5]; 512 µg/mL (≈ 1160 µM) in experiment [6]. In addition, the MIC stood at 512 µg/mL (≈ 1160 µM) in [7]; 512 µg/mL (≈ 1160 µM) in experiment [8]; 512 µg/mL (≈ 1160 µM) in experiment [9]; 512 µg/mL (≈ 1160 µM) in [10]; 256 µg/mL (≈ 580 µM) in experiment [11]; 8 µg/mL (≈ 18.1 µM) in [12]. The MIC in experiment [13] was determined as 512 µg/mL (≈ 1160 µM).
As for `Nc1ccc(S(=O)(=O)Cc2nc3ccccc3n2Cc2ccc(Cl)c(Cl)c2)cc1`, the MIC in experiment [1] was 512 µg/mL (≈ 1150 µM); in experiment [2], 256 µg/mL (≈ 574 µM); in experiment [3], 512 µg/mL (≈ 1150 µM); in experiment [4], 512 µg/mL (≈ 1150 µM); in experiment [5], 512 µg/mL (≈ 1150 µM); in experiment [6], 64 µg/mL (≈ 143 µM). The MIC in experiment [7] was found to be 512 µg/mL (≈ 1150 µM); in experiment [8] it was 128 µg/mL (≈ 287 µM); in [9], 64 µg/mL (≈ 143 µM); in experiment [10] it was 512 µg/mL (≈ 1150 µM); in experiment [11], 512 µg/mL (≈ 1150 µM); in experiment [12], 256 µg/mL (≈ 574 µM). The compound further came in with an MIC in [13] of 256 µg/mL (≈ 574 µM).
Regarding `CCn1c(CS(=O)(=O)c2ccc(N)cc2)nc2ccccc21`, the MIC was determined as 64 µg/mL (≈ 203 µM) in experiment [1]; 128 µg/mL (≈ 406 µM) in experiment [2]; 64 µg/mL (≈ 203 µM) in experiment [3]; 64 µg/mL (≈ 203 µM) in [4]; 64 µg/mL (≈ 203 µM) in experiment [5]; 128 µg/mL (≈ 406 µM) in experiment [6]. For the same compound, the MIC in [7] worked out at 32 µg/mL (≈ 101 µM); in [8] it was 128 µg/mL (≈ 406 µM); in [9], 256 µg/mL (≈ 812 µM); in [10], 512 µg/mL (≈ 1620 µM); in experiment [11] it was 64 µg/mL (≈ 203 µM); in [12], 512 µg/mL (≈ 1620 µM). The same compound displayed an MIC in experiment [13] of 64 µg/mL (≈ 203 µM).
Regarding `CC(=O)Nc1ccc(S(=O)(=O)Cc2nc3ccccc3n2Cc2ccc(Cl)c(Cl)c2)cc1`, the MIC in experiment [1] is 128 µg/mL (≈ 262 µM); in experiment [2], 256 µg/mL (≈ 524 µM); in experiment [3] it was 512 µg/mL (≈ 1050 µM); in [4], 256 µg/mL (≈ 524 µM); in experiment [5] it was 64 µg/mL (≈ 131 µM); in experiment [6] it was 512 µg/mL (≈ 1050 µM). Moreover, the MIC is 16 µg/mL (≈ 32.8 µM) in experiment [7]; 512 µg/mL (≈ 1050 µM) in [8]; 64 µg/mL (≈ 131 µM) in experiment [9]; 512 µg/mL (≈ 1050 µM) in experiment [10]; 128 µg/mL (≈ 262 µM) in [11]; 32 µg/mL (≈ 65.5 µM) in experiment [12]. Moreover, in [13], the minimum inhibitory concentration (MIC) was found to be 512 µg/mL (≈ 1050 µM).
For the compound `CCCCCCCCCCCCCCCCCCn1c(CS(=O)(=O)c2ccc(NC(C)=O)cc2)nc2ccccc21`, the MIC in experiment [1] stood at 512 µg/mL (≈ 880 µM); in [2], 512 µg/mL (≈ 880 µM); in [3], 512 µg/mL (≈ 880 µM); in experiment [4], 512 µg/mL (≈ 880 µM); in experiment [5], 128 µg/mL (≈ 220 µM); in experiment [6], 512 µg/mL (≈ 880 µM). In addition, the MIC in [7], in experiment [8], in experiment [9], in experiment [10], in experiment [11] and in experiment [12] was 512 µg/mL (≈ 880 µM) each time. For the same compound, in experiment [13], 512 µg/mL (≈ 880 µM) was the least that counted as inhibitory (MIC).
For `CCCCCCn1c(CS(=O)(=O)c2ccc(NC(C)=O)cc2)nc2ccccc21`, the MIC stood at 128 µg/mL (≈ 310 µM) in experiment [1]; 256 µg/mL (≈ 619 µM) in [2]; 512 µg/mL (≈ 1240 µM) in [3]; 512 µg/mL (≈ 1240 µM) in experiment [4]; 512 µg/mL (≈ 1240 µM) in experiment [5]; 512 µg/mL (≈ 1240 µM) in experiment [6]. Moreover, the MIC in experiment [7] amounted to 512 µg/mL (≈ 1240 µM); in experiment [8] it was 512 µg/mL (≈ 1240 µM); in experiment [9] it was 512 µg/mL (≈ 1240 µM); in experiment [10] it was 512 µg/mL (≈ 1240 µM); in experiment [11] it was 256 µg/mL (≈ 619 µM); in experiment [12], 512 µg/mL (≈ 1240 µM). The compound further had an MIC in experiment [13] of 512 µg/mL (≈ 1240 µM).
